Assay results reported in ChEMBL document CHEMBL4033640, “Design, synthesis and biological evaluation of 3-substituted-2-oxindole hybrid derivatives as novel anticancer agents” (Eur J Med Chem, 2017).
pIC50: −log10 of the molar value. Active and inactive are the calls of the source. The rule behind the calls is not given here.

Key:
MCF7 = test: Antiproliferative activity against human MCF7 cells after 72 hrs by MTT assay; type: functional, cell-based; conditions: MCF7, 72 h
Summary of the method: (§1)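 Cells grown in DMEM with 10% FBS, penicillin G and streptomycin. 8 × 10³ cells per well, incubated overnight at 37 °C in 5% CO₂, then exposed to graded compound concentrations (from 10 mM DMSO stocks) in triplicate for 72 h. Viability measured by MTT. IC50 taken from dose-response curves, given as mean ± SE of at least three independent experiments run in triplicate.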

CCRF-CEM = test: Antiproliferative activity against human CCRF-CEM cells after 72 hrs by MTT assay; type: functional, cell-based
HL-60 = test: Antiproliferative activity against human HL60 cells after 72 hrs by MTT assay; type: functional, cell-based; conditions: HL-60, 72 h
Jurkat [1] = test: Antiproliferative activity against human Jurkat cells after 72 hrs by MTT assay; type: functional, cell-based
Summary of the method: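 Cells exposed to graded compound concentrations (from 10 mM DMSO stocks) in triplicate for 72 h at 37 °C. Viability measured by MTT. IC50 taken from dose-response curves, given as mean ± SE of at least three independent experiments run in triplicate.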

HT-29 = test: Antiproliferative activity against human HT-29 cells after 72 hrs by MTT assay; type: functional, cell-based; conditions: HT-29, 72 h; summary of the method: as §1
RS4-11 = test: Antiproliferative activity against human RS4:11 cells after 72 hrs by MTT assay; type: functional, cell-based; conditions: RS4-11, 72 h
[2] = molecular target: T1, Serine/threonine-protein kinase Nek2 (Homo sapiens) (UniProt P51955); test: Inhibition of recombinant human full-length N-terminal GST-tagged NEK2 expressed in baculovirus infected Sf9 insect cells at 1 uM using MBP as substrate after 30 mins by ADP-Glo reagent based luminescence assay
T1 sequence (whole entry): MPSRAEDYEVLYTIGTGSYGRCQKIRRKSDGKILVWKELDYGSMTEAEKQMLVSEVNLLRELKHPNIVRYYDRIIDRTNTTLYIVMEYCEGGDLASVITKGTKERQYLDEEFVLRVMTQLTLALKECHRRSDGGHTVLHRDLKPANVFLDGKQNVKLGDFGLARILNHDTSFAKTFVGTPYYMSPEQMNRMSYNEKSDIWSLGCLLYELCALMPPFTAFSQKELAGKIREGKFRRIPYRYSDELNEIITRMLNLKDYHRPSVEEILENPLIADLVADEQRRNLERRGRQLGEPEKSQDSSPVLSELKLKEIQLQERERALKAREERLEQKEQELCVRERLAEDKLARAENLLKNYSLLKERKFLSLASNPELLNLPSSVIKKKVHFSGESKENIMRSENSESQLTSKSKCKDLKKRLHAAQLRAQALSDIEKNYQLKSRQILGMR
Summary of the method: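 Nek2 activity measured with the bioluminescent ADP-Glo kinase assay, compounds at 1 µM final concentration. Percentage inhibition given as means ± SEM of two independent experiments performed in duplicate.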

HeLa [3] = test: Antiproliferative activity against human HeLa cells after 72 hrs by MTT assay; type: functional, cell-based; summary of the method: as §1
HeLa [4] = test: Cell cycle arrest in human HeLa cells assessed as decrease in G1 phase at 1 uM after 24 hrs by propidium iodide staining based flow cytometry; type: functional; parameters: scale not given: the % may be the effect or the level left
Summary of the method: (§2)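 5 × 10⁵ HeLa cells treated for 24 h at the indicated concentrations, then fixed in ice-cold 70% ethanol. Lysis buffer with RNase A and 0.1% Triton X-100 applied, cells stained with PI, and DNA content read by flow cytometry to give percentage of cells in each phase.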

Jurkat [5] = test: Induction of apoptosis in human Jurkat cells at 100 nM after 24 to 48 hrs by annexin-V/FITC propidium iodide staining based flow cytometry; type: functional, cell-based
Summary of the method: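 Cells treated with compound at the indicated concentrations for 24 or 48 h, then double-stained with annexin V-FITC and PI. Phosphatidylserine exposure measured by flow cytometry. Means ± SEM of three independent experiments.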

HeLa [6] = test: Induction of DNA damage in human HeLa cells assessed as increase in gamma-H2AX level at 0.5 to 1 uM after 24 hrs by Western blot analysis; type: functional, cell-based
Summary of the method: (§3)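 HeLa cells treated for 24 h and washed in ice-cold PBS. Cells lysed on ice for 30 min and lysate cleared at 15000 x g. 10 μg protein resolved by SDS-PAGE (7.5–15%) and blotted. Membranes blocked with 3% BSA, probed with antibodies to caspase-9 or γH2AX, detected by ECL. Bands quantified and normalized to β-actin, mean±SD of two gels.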

HeLa [7] = test: Antiproliferative activity against human HeLa cells at 1 uM after 48 hrs in presence of 100 uM NAC by annexin-V staining based assay; type: functional, cell-based
Summary of the method: (§4)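 HeLa cells treated with compound at 1.0 µM for 48 h together with 100 µM N-acetyl-L-cysteine or DL-α-tocopherol acetate. Cell death measured by annexin-V assay with flow cytometry. Means ± S.E.M. of three independent experiments.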

HeLa [8] = test: Induction of apoptosis in human HeLa cells assessed as cleaved caspase-9 expression at 0.5 to 1 uM after 24 hrs by Western blot analysis; type: functional, cell-based; summary of the method: as §3
HeLa [9] = test: Antiproliferative activity against human HeLa cells at 1 uM after 48 hrs in presence of 100 uM TOC by annexin-V staining based assay; type: functional, cell-based; summary of the method: as §4
Jurkat [10] = test: Induction of GSH depletion in human Jurkat cells at 0.5 to 10 uM after 30 mins by CMFDA-probe based flow cytometry; type: functional, cell-based; conditions: in the assay text read “after 12 to 24 hrs” for “after 30 mins”
Summary of the method: (§5)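 Cells treated with compound for 12–24 h, harvested, then loaded with 5 µM CMFDA at 37 °C for 30 min. GSH-dependent fluorescence measured by flow cytometry. Means ± S.E.M. of three independent experiments.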

HeLa [11] = test: Induction of mitochondrial membrane depolarization in human HeLa cells at 0.5 to 1 uM after 12 to 24 hrs JC-1 staining based flow cytometry; type: functional, cell-based
Summary of the method: (§6)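 Cells treated at the indicated concentrations for the indicated times (12 and 24 h). Stained with JC-1 and analyzed by flow cytometry for dissipation of mitochondrial membrane potential.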

Jurkat [12] = test: Induction of mitochondrial membrane depolarization in human Jurkat cells at 10 to 100 nM after 12 to 24 hrs JC-1 staining based flow cytometry; type: functional, cell-based; summary of the method: as §6
PBL [13] = test: Cytotoxicity against resting human PBL assessed as reduction in cell viability after 72 hrs by MTT assay; type: cell-based
Summary of the method: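 PBL isolated from healthy donors' buffy coats by density-gradient centrifugation and held overnight in RPMI-1640 with 10% FBS. Non-adherent cells without PHA resuspended at 5 × 10⁵ cells/mL and treated for 72 h. Viability read by MTT. IC50 reported as mean ± SEM of two separate experiments.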

HeLa [14] = test: Induction of GSH depletion in human HeLa cells at 0.5 to 10 uM after 30 mins by CMFDA-probe based flow cytometry; type: functional, cell-based; conditions: in the assay text read “after 12 to 24 hrs” for “after 30 mins”; summary of the method: as §5
PBL [15] = test: Cytotoxicity against PHA-stimulated human PBL assessed as reduction in cell viability after 72 hrs by MTT assay; type: cell-based
Summary of the method: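 PBL isolated from healthy donors' buffy coats by density-gradient centrifugation and held overnight in RPMI-1640 with 10% FBS. Non-adherent cells resuspended at 5 × 10⁵ cells/mL with 2.5 μg/mL PHA and given graded compound concentrations. Viability read by MTT after 72 h. IC50 reported as mean ± SEM of two separate experiments.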

HeLa [16] = test: Cell cycle arrest in human HeLa cells assessed as decrease in G1 phase at 0.5 to 1 uM after 24 hrs by propidium iodide staining based flow cytometry; type: functional; summary of the method: as §2

Structure (SMILES)	pIC50 (MCF7)	pIC50 (CCRF-CEM)	pIC50 (HL-60)	pIC50 (Jurkat [1])	pIC50 (HT-29)	pIC50 (RS4-11)	inhibition [2] [%]	pIC50 (HeLa [3])	also measured
C=C(Br)C(=O)Nc1ccc2c(c1)/C(=C\c1ccsc1)C(=O)N2	5.68	8.22	6.11	7.25	6.51	6.72	5 to 20	5.59	
C=C(Br)C(=O)Nc1ccc2c(c1)CC(=O)N2	5.48	6.66	6.46	5.96	5.36	6.66	5 to 20	5.35	
C=C(Br)C(=O)Nc1ccc2c(c1)/C(=C/c1ccc[nH]1)C(=O)N2	6.15	8.52	6.85	6.96	6.10	9.00	50	6.30	Activity (HeLa [4]): 20%; Activity (Jurkat [5]): Active; Activity (HeLa [6]): Active; Activity (HeLa [7]): Active; Activity (HeLa [8]): Active; Activity (HeLa [9]): inactive; Activity (Jurkat [10]): Active; Activity (HeLa [11]): Active; Activity (Jurkat [12]): Active; pIC50 (PBL [13]): 5.82; Activity (HeLa [14]): Active; pIC50 (PBL [15]): 6.07 to 6.08
C=C(Br)C(=O)Nc1ccc2c(c1)/C(=C/c1ccsc1)C(=O)N2	5.55	8.40	6.46	6.72	6.22	6.72	5 to 20	5.46	
C#CC(=O)Nc1ccc2c(c1)/C(=C/c1ccc[nH]1)C(=O)N2	5.43	7.30	5.24	6.47	5.64	7.15	5 to 20	5.36	Activity (HeLa [16]): inactive
C=C(Br)C(=O)Nc1ccc2c(c1)/C(=C\c1ccc(C)s1)C(=O)N2	5.36	9.00	7.92	6.82	6.52	7.70	5 to 20	5.70	
C=C(Br)C(=O)Nc1ccc2c(c1)/C(=C/c1sccc1C)C(=O)N2	5.59	9.30	7.89	7.52	5.92	9.40	5 to 20	6.38	
C=C(Br)C(=O)Nc1ccc2c(c1)/C(=C/c1ccc(C)s1)C(=O)N2	5.52	8.05	7.62	6.44	6.25	7.30	5 to 20	5.80	
C=C(Br)C(=O)Nc1ccc2c(c1)/C(=C/c1cccs1)C(=O)N2	5.77	7.46	6.64	6.68	6.62	8.70	5 to 20	5.77	
Nc1ccc2c(c1)C(=Cc1ccsc1)C(=O)N2		< 5.00				< 5.00			
C=C(Br)C(=O)Nc1ccc2c(c1)/C(=C\c1sccc1C)C(=O)N2	5.64	9.05	7.41	7.40	6.48	8.40	5 to 20	6.35	Activity (HeLa [4]): 20%; Activity (Jurkat [5]): Active; Activity (HeLa [6]): Active; Activity (HeLa [7]): Active; Activity (HeLa [8]): Active; Activity (HeLa [9]): inactive; Activity (Jurkat [10]): Active; Activity (HeLa [11]): Active; Activity (Jurkat [12]): Active; pIC50 (PBL [13]): 6.35; Activity (HeLa [14]): Active; pIC50 (PBL [15]): 5.91
C=C(Br)C(=O)Nc1ccc2c(c1)/C(=C\c1cccs1)C(=O)N2	5.64	8.00	7.82	7.80	5.26	7.52	5 to 20	5.74	
